Data: ChEMBL document CHEMBL5252510, “A Novel Potent Oral Series of VEGFR2 Inhibitors Abrogate Tumor Growth by Inhibiting Angiogenesis” (J Med Chem, 2016)
The source made the active and inactive calls. No cut-off for these calls is given here.

Legend:
[1] = Antitumor activity against rat BN472 cell implanted in Brown-Norway rat assessed as tumor growth inhibition by measuring T/C ratio at 30 mg/kg, po qd measured upto 14 days; assay type: functional; details: time <= 14 day
Outline: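 Female Brown-Norway rats (160–180 g) received 3 mm³ BN472 tumor fragments in the mammary fat pad. Randomized at about 200 mm² tumor, 2–3 weeks after transplant, into groups of 7–8. Oral daily dosing in PEG300 vehicle for 14 days. Tumor growth curves were compared with vehicle. Experiment run twice.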

Mus musculus [2] = assay: Anti-angiogenesis activity in FVB mouse model assessed as inhibition of VEGF-induced tissue weight at 50 mg/kg, po qd treated for 4 to 6 hrs prior to chamber implantation and continuing for 4 days measured after 24 hrs post last dose; assay type: functional, organism-based; details: time 5.0 day
Outline: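 Chamber model in female FVB mice: VEGF (2 μg/mL) agar/heparin chambers s.c. in flank, oral dosing once daily starting 4-6 h before implantation and continuing 4 days; vascularized tissue harvested and weighed 24 h after final dose; 6 mice per group.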

BaF3 [3] = assay: Antiproliferative activity against mouse BaF3 cells expressing Tel-FGFR3 assessed as cell growth inhibition measured after 72 hrs by Alamar Blue assay; details: BaF3, 72 h
BaF3 [4] = assay: Antiproliferative activity against mouse BaF3 cells expressing Bcr-ABL assessed as cell growth inhibition measured after 72 hrs by Alamar Blue assay; details: BaF3, 72 h
BaF3 [5] = assay: Antiproliferative activity against mouse BaF3 cells expressing PTC3-RET assessed as cell growth inhibition measured after 72 hrs by Alamar Blue assay; details: BaF3, 72 h
B16-BL6 [6] = assay: Antitumor activity against mouse B16-BL6 cells implanted in C57BL/6jNpa mouse assessed as primary tumor growth inhibition by measuring T/C ratio at 100 mg/kg, po qd administered started on day 7 post implantation measured after 21 days; assay type: functional; details: time 7-21 day
Outline: (§1)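 Female C57BL/6JNpa mice, 50000 B16/BL6 cells intradermally in both ear pinnae; primary tumor area (mm²) imaged days 7, 14, 21; randomized day 7 into groups of 5-6, oral dosing in PEG200 or PEG300 vehicle daily (or every 2 days) for 14 days; day 21 cervical lymph nodes weighed, metastasis lysates assayed for TIE-2 by ELISA; T/C ratios.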

BaF3 [7] = assay: Antiproliferative activity against mouse BaF3 cells expressing FLT3-ITD assessed as cell growth inhibition measured after 72 hrs by Alamar Blue assay; details: BaF3, 72 h
[8] = Antitumor activity against rat BN472 cell implanted in Brown-Norway rat assessed as tumor growth inhibition by measuring T/C ratio at 100 mg/kg, po qd measured upto 14 days; assay type: functional; details: time <= 14 day
Outline: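 Female Brown-Norway rats (160-180 g) given 3 mm³ BN472 tumor fragments in mammary fat pads; at about 200 mm², randomized into groups of 7-8 and dosed orally with compound or PEG300 vehicle over 14 days; tumor growth followed, T/C computed; significance by 2-way RM-ANOVA.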

BaF3 [9] = assay: Antiproliferative activity against mouse BaF3 cells assessed as cell growth inhibition measured after 72 hrs by Alamar Blue assay; details: BaF3, 72 h
[10] = biological target: Vascular endothelial growth factor receptor 2 (Mus musculus, UniProt P35918); assay: Inhibition of mouse recombinant GST-fused VEGFR2 kinase domain expressed in baculovirus expression system using poly-Glu-Tyr (4:1) as substrate measured after 10 mins in presence of gamma-[33P]-ATP by scintillation counting analysis
Chain of Vascular endothelial growth factor receptor 2 (P35918 whole entry, the tested form may be a part): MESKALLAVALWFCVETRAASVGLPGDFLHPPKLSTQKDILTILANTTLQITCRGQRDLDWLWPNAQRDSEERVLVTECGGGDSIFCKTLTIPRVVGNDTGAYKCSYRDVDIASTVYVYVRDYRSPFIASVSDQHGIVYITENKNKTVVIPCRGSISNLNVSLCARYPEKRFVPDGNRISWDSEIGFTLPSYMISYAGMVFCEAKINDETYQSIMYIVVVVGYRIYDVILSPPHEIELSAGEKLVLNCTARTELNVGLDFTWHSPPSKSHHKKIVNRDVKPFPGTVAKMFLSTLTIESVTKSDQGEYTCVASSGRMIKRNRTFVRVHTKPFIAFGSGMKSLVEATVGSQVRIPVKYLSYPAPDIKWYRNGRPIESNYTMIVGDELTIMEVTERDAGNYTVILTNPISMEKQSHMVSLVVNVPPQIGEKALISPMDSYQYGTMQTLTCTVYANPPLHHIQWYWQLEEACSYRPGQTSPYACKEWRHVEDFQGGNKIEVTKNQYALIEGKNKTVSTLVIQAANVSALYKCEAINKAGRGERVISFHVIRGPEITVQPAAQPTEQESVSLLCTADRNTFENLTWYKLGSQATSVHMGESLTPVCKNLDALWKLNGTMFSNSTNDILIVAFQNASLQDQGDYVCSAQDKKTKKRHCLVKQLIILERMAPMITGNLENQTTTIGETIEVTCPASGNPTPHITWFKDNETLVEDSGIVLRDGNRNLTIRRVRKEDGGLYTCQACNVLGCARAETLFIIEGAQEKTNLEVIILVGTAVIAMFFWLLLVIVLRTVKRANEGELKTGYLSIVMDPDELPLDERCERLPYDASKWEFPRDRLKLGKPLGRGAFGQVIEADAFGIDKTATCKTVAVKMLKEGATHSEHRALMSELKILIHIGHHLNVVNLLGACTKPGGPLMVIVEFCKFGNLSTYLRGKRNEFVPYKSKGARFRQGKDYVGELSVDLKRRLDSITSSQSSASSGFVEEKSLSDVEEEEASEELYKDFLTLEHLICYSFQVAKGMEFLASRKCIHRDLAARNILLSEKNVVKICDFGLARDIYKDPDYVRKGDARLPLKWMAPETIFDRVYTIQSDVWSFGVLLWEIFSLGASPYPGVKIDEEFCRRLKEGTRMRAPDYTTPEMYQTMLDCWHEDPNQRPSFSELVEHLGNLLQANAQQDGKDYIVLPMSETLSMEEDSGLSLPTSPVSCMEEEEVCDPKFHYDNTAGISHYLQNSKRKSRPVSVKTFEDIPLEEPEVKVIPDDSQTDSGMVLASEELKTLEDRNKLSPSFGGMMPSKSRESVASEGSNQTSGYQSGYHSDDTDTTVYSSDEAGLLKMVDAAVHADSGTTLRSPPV
Outline: (§2)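 GST-fused kinase domains were expressed in baculovirus and purified on glutathione-Sepharose. 10 min at ambient temperature, stopped with EDTA. Filter binding and scintillation counting. IC50 by linear regression of percent inhibition.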

BaF3 [11] = assay: Antiproliferative activity against mouse BaF3 cells expressing ERBB2 V659E mutant assessed as cell growth inhibition measured after 72 hrs by Alamar Blue assay; details: BaF3, 72 h
BaF3 [12] = assay: Antiproliferative activity against mouse BaF3 cells expressing Tel-IGF-1R assessed as cell growth inhibition measured after 72 hrs by Alamar Blue assay; details: BaF3, 72 h
HUVEC [13] = assay: Antiproliferative activity against VEGF-stimulated HUVEC cells assessed as cell growth inhibition measured after 24 hrs by BrdUrd incorporation based spectrophotometric analysis; details: Homo sapiens
HUVEC [14] = assay: Antiproliferative activity against bFGF-stimulated HUVEC cells assessed as cell growth inhibition measured after 24 hrs by BrdUrd incorporation based spectrophotometric analysis; details: Homo sapiens
BaF3 [15] = assay: Antiproliferative activity against mouse BaF3 cells expressing Trp-MET assessed as cell growth inhibition measured after 72 hrs by Alamar Blue assay; details: BaF3, 72 h
BaF3 [16] = assay: Antiproliferative activity against mouse BaF3 cells expressing KIT D816V mutant assessed as cell growth inhibition measured after 72 hrs by Alamar Blue assay; details: BaF3, 72 h
BaF3 [17] = assay: Antiproliferative activity against mouse BaF3 cells expressing Tel-PDGFRbeta assessed as cell growth inhibition measured after 72 hrs by Alamar Blue assay; details: BaF3, 72 h
BaF3 [18] = assay: Antiproliferative activity against mouse BaF3 cells expressing NPM-ALK assessed as cell growth inhibition measured after 72 hrs by Alamar Blue assay; details: BaF3, 72 h
B16-BL6 [19] = assay: Antitumor activity against mouse B16-BL6 cells implanted in C57BL/6jNpa mouse assessed as metastatic tumor growth inhibition by measuring T/C ratio at 100 mg/kg, po qd administered started on day 7 post implantation measured after 21 days relative to control; assay type: functional; details: time 7-21 day; outline: as §1
[20] = biological target: Fibroblast growth factor receptor 3 (Homo sapiens) (UniProt P22607); assay: Inhibition of human recombinant GST-fused FGFR3 expressed in baculovirus expression system using poly-Glu-Tyr (4:1) as substrate measured after 10 mins in presence of gamma-[33P]-ATP by scintillation counting analysis; outline: as §2
Chain of Fibroblast growth factor receptor 3 (Homo sapiens) (P22607 23-806 limits assumed): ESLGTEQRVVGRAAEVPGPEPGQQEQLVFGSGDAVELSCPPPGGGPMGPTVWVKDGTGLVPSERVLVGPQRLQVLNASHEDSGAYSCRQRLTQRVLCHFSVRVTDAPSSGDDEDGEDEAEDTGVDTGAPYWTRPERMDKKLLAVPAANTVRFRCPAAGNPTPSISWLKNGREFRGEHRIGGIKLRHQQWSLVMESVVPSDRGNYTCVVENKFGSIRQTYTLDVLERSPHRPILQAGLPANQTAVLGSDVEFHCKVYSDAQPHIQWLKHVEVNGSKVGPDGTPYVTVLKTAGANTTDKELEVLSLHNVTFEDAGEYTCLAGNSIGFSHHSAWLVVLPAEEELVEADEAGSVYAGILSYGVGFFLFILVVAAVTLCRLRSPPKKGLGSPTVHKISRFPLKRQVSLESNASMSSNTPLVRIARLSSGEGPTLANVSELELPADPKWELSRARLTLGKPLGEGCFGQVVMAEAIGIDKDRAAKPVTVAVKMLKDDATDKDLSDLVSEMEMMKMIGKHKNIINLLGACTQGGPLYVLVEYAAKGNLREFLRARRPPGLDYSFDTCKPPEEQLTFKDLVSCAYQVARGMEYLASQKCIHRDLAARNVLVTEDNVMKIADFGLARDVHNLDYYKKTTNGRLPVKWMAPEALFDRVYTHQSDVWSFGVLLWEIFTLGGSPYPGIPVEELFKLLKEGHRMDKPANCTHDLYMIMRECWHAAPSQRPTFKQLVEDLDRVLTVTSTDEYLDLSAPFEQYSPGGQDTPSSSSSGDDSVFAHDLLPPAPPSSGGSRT

[21] = biological target: Cyclin-dependent kinase 1 (Homo sapiens) (UniProt P06493); assay: Inhibition of human recombinant GST-fused CDK1 expressed in baculovirus expression system using poly-Glu-Tyr (4:1) as substrate measured after 10 mins in presence of gamma-[33P]-ATP by scintillation counting analysis; outline: as §2
Chain of Cyclin-dependent kinase 1 (Homo sapiens) (P06493 whole entry, looked up, the tested form may be a part): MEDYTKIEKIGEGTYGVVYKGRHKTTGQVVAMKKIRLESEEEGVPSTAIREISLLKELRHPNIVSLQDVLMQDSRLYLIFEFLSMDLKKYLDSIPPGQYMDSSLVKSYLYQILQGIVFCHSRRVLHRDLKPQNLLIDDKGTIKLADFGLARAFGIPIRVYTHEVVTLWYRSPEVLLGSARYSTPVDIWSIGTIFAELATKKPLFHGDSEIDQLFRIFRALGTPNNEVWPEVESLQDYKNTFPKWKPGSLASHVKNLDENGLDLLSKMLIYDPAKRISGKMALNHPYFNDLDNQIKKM

[22] = biological target: Hepatocyte growth factor receptor (Homo sapiens) (UniProt P08581); assay: Inhibition of human recombinant GST-fused c-MET expressed in baculovirus expression system using poly-Glu-Tyr (4:1) as substrate measured after 10 mins in presence of gamma-[33P]-ATP by scintillation counting analysis; outline: as §2
Chain of Hepatocyte growth factor receptor (Homo sapiens) (P08581 whole entry, the tested form may be a part): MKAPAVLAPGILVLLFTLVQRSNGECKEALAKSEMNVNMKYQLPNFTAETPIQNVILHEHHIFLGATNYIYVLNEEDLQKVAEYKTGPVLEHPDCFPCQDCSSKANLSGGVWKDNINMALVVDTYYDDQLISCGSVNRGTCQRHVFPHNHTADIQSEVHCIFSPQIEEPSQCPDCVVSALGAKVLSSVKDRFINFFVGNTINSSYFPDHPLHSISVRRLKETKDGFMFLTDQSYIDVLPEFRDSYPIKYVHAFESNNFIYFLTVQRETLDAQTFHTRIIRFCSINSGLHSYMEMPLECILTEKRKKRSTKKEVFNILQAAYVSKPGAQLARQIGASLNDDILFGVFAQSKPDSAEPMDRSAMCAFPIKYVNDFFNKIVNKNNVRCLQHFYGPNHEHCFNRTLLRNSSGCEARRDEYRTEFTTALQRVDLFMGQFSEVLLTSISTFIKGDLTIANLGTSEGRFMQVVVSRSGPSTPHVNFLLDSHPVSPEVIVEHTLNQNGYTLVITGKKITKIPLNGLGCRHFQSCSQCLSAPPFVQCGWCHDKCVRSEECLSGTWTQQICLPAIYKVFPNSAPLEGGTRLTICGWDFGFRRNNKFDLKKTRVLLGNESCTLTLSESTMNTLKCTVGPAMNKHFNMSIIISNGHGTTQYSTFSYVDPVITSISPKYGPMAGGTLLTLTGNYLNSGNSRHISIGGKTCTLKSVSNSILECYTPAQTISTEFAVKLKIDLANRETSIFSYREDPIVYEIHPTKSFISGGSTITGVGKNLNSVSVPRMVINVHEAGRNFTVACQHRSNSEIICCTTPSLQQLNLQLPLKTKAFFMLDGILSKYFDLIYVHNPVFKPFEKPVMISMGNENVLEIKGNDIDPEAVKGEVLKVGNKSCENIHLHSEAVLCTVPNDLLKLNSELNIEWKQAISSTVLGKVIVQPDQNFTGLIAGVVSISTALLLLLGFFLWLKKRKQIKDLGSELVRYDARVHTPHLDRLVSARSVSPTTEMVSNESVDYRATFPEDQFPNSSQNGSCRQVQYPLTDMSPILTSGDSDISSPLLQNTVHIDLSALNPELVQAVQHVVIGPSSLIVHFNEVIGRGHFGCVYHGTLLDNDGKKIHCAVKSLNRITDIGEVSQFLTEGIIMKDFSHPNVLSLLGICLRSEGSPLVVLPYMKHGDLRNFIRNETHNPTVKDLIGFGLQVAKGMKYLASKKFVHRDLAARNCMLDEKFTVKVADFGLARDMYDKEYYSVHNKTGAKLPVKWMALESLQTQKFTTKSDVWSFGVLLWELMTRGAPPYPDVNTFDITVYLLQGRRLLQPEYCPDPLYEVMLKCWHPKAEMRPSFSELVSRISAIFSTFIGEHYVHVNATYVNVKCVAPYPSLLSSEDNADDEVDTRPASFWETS

Mus musculus [23] = species on record: Mus musculus; assay: Antiangiogenic activity in C57BL/6jNpa mouse harbouring mouse B16-BL6 cells assessed as reduction in tumor plasma volume measured after 3 days by DCE-MRI assay relative to control; assay type: functional; design: scale not given: the % may be the effect or the level left; details: time 3 day
Outline: (§3)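 C57BL/6JNpa mice bearing B16/BL6 cervical lymph-node metastases, at least 8 per group, anaesthetized and given contrast agent; DCE-MRI Ktrans and iAUEC (permeability) and Vp (plasma volume) measured before and again after daily treatment; change per mouse recorded, mean ± SEM, one-way ANOVA with Holm-Sidak comparisons versus vehicle.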

Mus musculus [24] = species on record: Mus musculus; assay: Antiangiogenic activity in C57BL/6jNpa mouse harbouring mouse B16-BL6 cells assessed as reduction in tumor plasma volume by measuring T/C ratio measured after 3 days by DCE-MRI assay; assay type: functional; details: time 3 day; outline: as §3
B16-BL6 [25] = assay: Antitumor activity against mouse B16-BL6 cells implanted in C57BL/6jNpa mouse assessed as primary tumor growth inhibition at 100 mg/kg, po qd administered started on day 7 post implantation measured after 21 days relative to control; assay type: functional, organism-based; details: time 7-21 day; outline: as §1
BN472 cell [26] = assay: Antitumor activity against rat BN472 cell implanted in Brown-Norway rat assessed as reduction in perfused blood vessels at 100 mg/kg, po qd measured upto 14 days by Hoechst staining based microscopic analysis; assay type: functional, organism-based; details: time <= 14.0 day
Outline: (§4)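 BN472-bearing Brown-Norway rats dosed orally; Hoechst dye i.v. shortly before sacrifice to mark perfused vessels; tumors cryosectioned at 10 micron, blocked in 10 % goat serum/0.1 % Triton X-100, stained with rabbit anti-Ki67 (1:200) or anti-caspase 3 (1:10) and fluorescent secondary antibodies; fluorescence microscopy.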

Mus musculus [27] = species on record: Mus musculus; assay: Antiangiogenic activity in C57BL/6jNpa mouse harbouring mouse B16-BL6 cells assessed as reduction in iAUEC level measured after 3 days by DCE-MRI assay relative to control; assay type: functional; design: scale not given: the % may be the effect or the level left; details: time 3 day; outline: as §3
Mus musculus [28] = species on record: Mus musculus; assay: Antiangiogenic activity in C57BL/6jNpa mouse harbouring mouse B16-BL6 cells assessed as reduction in iAUEC level by measuring T/C ratio measured after 3 days by DCE-MRI assay; assay type: functional; details: time 3 day; outline: as §3
B16-BL6 [29] = assay: Antitumor activity against mouse B16-BL6 cells implanted in C57BL/6jNpa mouse assessed as metastatic tumor growth inhibition at 100 mg/kg, po qd administered started on day 7 post implantation measured after 21 days relative to control; assay type: functional, organism-based; details: time 7-21 day; outline: as §1
Mus musculus [30] = species on record: Mus musculus; assay: Antiangiogenic activity in C57BL/6jNpa mouse harbouring mouse B16-BL6 cells assessed as reduction in K-trans level by measuring T/C ratio measured after 3 days by DCE-MRI assay; assay type: functional; details: time 3 day; outline: as §3
Mus musculus [31] = species on record: Mus musculus; assay: Antiangiogenic activity in C57BL/6jNpa mouse harbouring mouse B16-BL6 cells assessed as reduction in K-trans level measured after 3 days by DCE-MRI assay relative to control; assay type: functional; design: scale not given: the % may be the effect or the level left; details: time 3 day; outline: as §3
BN472 cell [32] = assay: Induction of apoptosis in rat BN472 cell implanted in Brown-Norway rat assessed as effect on caspase 3 level at 100 mg/kg, po qd measured upto 14 days by microscopic analysis; assay type: functional, organism-based; details: time <= 14.0 day
Outline: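 BN472 fragments were grown in mammary fat pads of female Brown-Norway rats and dosed orally for 14 days. Hoechst dye was given i.v. 2 min before sacrifice. Excised tumors were cut as 10 micron frozen sections, blocked with 10 % normal goat serum/0.1 % Triton X-100 and stained with rabbit anti-rat caspase 3 (1:10), then a TRITC or FITC secondary. Read by fluorescence microscopy.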

BN472 cell [33] = assay: Antitumor activity against rat BN472 cell implanted in Brown-Norway rat assessed as reduction in perfused blood vessels at 100 mg/kg, po qd measured upto 14 days by Ki67 staining based microscopic analysis; assay type: functional, organism-based; details: time <= 14.0 day, in the assay text read “Hoechst dye staining” for “Ki67 staining”; outline: as §4

IC50 (BaF3 [3])	IC50 (BaF3 [4])	IC50 (BaF3 [5])	IC50 (BaF3 [7])	IC50 (BaF3 [9])	IC50 (BaF3 [11])	IC50 (BaF3 [12])	IC50 (BaF3 [15])	IC50 (BaF3 [16])	IC50 (BaF3 [17])	IC50 (BaF3 [18])	SMILES	T/C (B16-BL6 [6])	IC50 (HUVEC [13])	IC50 (HUVEC [14])	T/C (B16-BL6 [19])	other results
–	–	–	–	–	–	–	–	–	–	–	COc1cc2/c(=N/c3ccc(Br)cc3F)nc[nH]c2cc1OCC1CCN(C)CC1 [VANDETANIB]	–	–	–	–	T/C [1]: 0.35; Activity (Mus musculus [2]): Active
> 5.5 µM	> 5.5 µM	2.9 µM	> 5.5 µM	> 10 µM	5.6 µM	8.4 µM	> 5.5 µM	> 5.5 µM	0.019 µM	> 5.5 µM	O=C(Nc1cccc(C(F)(F)F)c1)c1ccccc1NCc1ccncc1	0.35	0.001 µM	> 3 µM	0.17	T/C [8]: 0.37; IC50 [10]: 0.055 µM
2.46 µM	5.82 µM	0.078 µM	0.012 µM	> 10 µM	4.21 µM	3.68 µM	7.4 µM	2.8 µM	–	1.01 µM	CNC(=O)c1cc(Oc2ccc(NC(=O)Nc3ccc(Cl)c(C(F)(F)F)c3)cc2)ccn1 [SORAFENIB]	–	–	–	–	inhibition [20]: Active; inhibition [21]: Active; inhibition [22]: Active
> 10 µM	> 10 µM	> 10 µM	> 10 µM	> 10 µM	> 10 µM	> 10 µM	> 10 µM	> 10 µM	0.076 µM	> 10 µM	Clc1ccc(Nc2nnc(Cc3ccncc3)c3ccccc23)cc1.O=C(O)CCC(=O)O	0.44	0.0071 µM	> 3 µM	0.34	Activity (Mus musculus [23]): 33%; T/C (Mus musculus [24]): 0.67; Activity (B16-BL6 [25]): Active; Activity (BN472 cell [26]): Active; Activity (Mus musculus [27]): 33%; T/C (Mus musculus [28]): 0.61; Activity (B16-BL6 [29]): Active; T/C (Mus musculus [30]): 0.49; Activity (Mus musculus [31]): 51%; Activity (BN472 cell [32]): Active; Activity (BN472 cell [33]): Active
